Drawing on PubChem BioAssay, this text covers viability, differential viability (reversal) and inhibition for 18 molecules.

Assay [1] in a line: reduced viability of SK-BR-3 breast cancer cells – cell-based, 24 h, human, pilot screen (AID 572).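 Also: compound exposure lasted between 18 and 24 h rather than exactly 24 h; 100% = carrier-treated control wells.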 Conditions: SK-BR-3 viability, CellTiter-Glo luminescence, at 10 µM, stronger effect = lower value. On the technique in general: In ATP-based viability assays light output follows the ATP content of the culture.
Assay [2] is described as follows: HUVEC growth inhibition – cell-based, human, primary screen (AID 575;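 active = viability at or below 30% in both replicate assays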;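 also: 100% = median of untreated cell wells with 0.1% DMSO on each plate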). Conditions: HUVEC proliferation, CellTiter-Glo luminescence, 72 h; at 10 µM; stronger effect = lower value. The method, boiled down:
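Assay system: primary human umbilical vein endothelial cells / Buffer or medium: endothelial basal medium with 2% FBS plus growth supplements / Compound dosing: one dose, 10 µM final, 0.1% DMSO / Timing: 72 h treatment at 37 °C / Signal: CTG luminescence / Benchmarks: 32 DMSO-only cell-control wells (high), 32 MePR drug-control wells (low) per plate / Plate: collagen-coated 384-well format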

Assay [3] can be described thus: H69AR cell proliferation blockers – human, duplicate replicates, primary screen (AID 580;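 active = viability at or under a set limit in both replicates, limit being median viability minus 3 SD, cut at about 48% in these data, passing the limit was not always enough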;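 also: 100% = mean luminescence of untreated wells and 0% = no signal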). Conditions: H69AR lung tumor cells viability, ATP luminescence, 72 h; at 10 µM; stronger effect = lower value.
Assay [4] is described as follows: MRP1 drug-resistance reversers in H69AR cells – cell-based, doxorubicin co-treatment, pilot screen (AID 601;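 active = viability loss from added drug above about 55%, and viability with drug at most 40%, in both replicates, limit read from the data, passing the limit was not always enough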). Conditions: CellTiter-Glo, 72 h, at 10 µM; for differential viability (reversal): stronger effect = higher value.
Assay [5] can be described thus: yeast transport mutant growth inhibition pilot in 384-well plates, post-Golgi transport modulator project (AID 636; in the data active = inhibition above about 31%). Conditions: absorbance 615 nm, about 18 h, stronger effect = higher value.
Assay [6] in a line: growth suppression of yeast trafficking mutant, preliminary HTS, modulators of trafficking downstream of Golgi apparatus project, 1536-format plate, OD 615 nm (AID 637; in the data active = inhibition above about 30%). Conditions: yeast transport mutant growth, absorbance 615 nm, 18 h; stronger effect = higher value.
The mark [7] stands for this setting: H69AR cells + 2 uM doxorubicin, measured here: viability with 2 uM doxorubicin, stronger effect = lower value.
Setting [8] is: H69AR cells, compound alone cytotoxicity.

Structures are written as SMILES. Calls of active or inactive are those of the source.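 The calls were made as follows, unless noted: active = viability at or below 10% of carrier control in both of two separate runs; inconclusive = viability at or below 10% in only one of the two runs; inactive = the rest.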

Turning to `Cc1c(NC(=O)C(C)OC(=O)c2cc3c4ccccc4n(C)c3s2)c(=O)n(-c2ccccc2)n1C` (centres undefined), the viability (as a rule, a read-out of living cells in per cent, often relative to untreated cells) is 94% (inactive) in assay [1]; 80.8% (inactive) in assay [2]; 78.4% (inactive) in assay [3]; 88.4% in assay [4] (setting [7]); 78.4% in assay [4] (setting [8]). For the same molecule, the differential viability (reversal) in assay [4] (H69AR cells + 2 uM doxorubicin) was -10% (inactive). Besides, the inhibition (in general, the relative decrease from the control value, in per cent) is -11.4% (inactive) in assay [5] and 1.13% (inactive) in assay [6].
In the case of `CC(C)OC(=O)CCCCCN1C(=O)CSC1=S`, the viability was 108% (inactive) in assay [1]; 86.7% (inactive) in assay [2]; 68.2% (inactive) in assay [3]; 75.7% in assay [4] (setting [7]); 68.2% in assay [4] (setting [8]). Moreover, the differential viability (reversal) in assay [4] (H69AR cells + 2 uM doxorubicin) is -7.49% (inactive). Besides, the figures for the inhibition in assay [5] and in assay [6] were -0.67% (inactive) and -6.13% (inactive), respectively.
For the molecule `c1ccc(-c2cnc(CSc3ncnc4sccc34)o2)cc1`, the viability in assay [1] was 94% (inactive); in assay [2], 90.7% (inactive); in assay [3], 96.9% (inactive); in assay [4] (setting [7]), 82.2%; in assay [4] (setting [8]), 96.9%. In addition, the differential viability (reversal) in assay [4] (H69AR cells + 2 uM doxorubicin) was 14.7% (inactive). The inhibition in assay [5] was -5.68% (inactive); in assay [6] it was -5.82% (inactive).
Take `CC1CC(C)CN(c2nc3c(c(=O)[nH]c(=O)n3C)n2CCCSc2nc3ccccc3s2)C1` (centres undefined): the viability in assay [1] was 59% (inactive); in assay [2], 115% (inactive); in assay [3] it was 100% (inactive); in assay [4] (setting [7]), 106%; in assay [4] (setting [8]) it was 100%. The differential viability (reversal) in assay [4] (H69AR cells + 2 uM doxorubicin) was -5.73% (inactive). The inhibition was -0.14% (inactive) in assay [5] and 4.36% (inactive) in assay [6].
With `CC(=O)Nc1ccc(S(=O)(=O)NCc2csc(-c3cccnc3)n2)cc1`, the viability is 97% (inactive) in assay [1]; 101% (inactive) in assay [2]; 97.6% (inactive) in assay [3]; 102% in assay [4] (setting [7]); 97.6% in assay [4] (setting [8]). The differential viability (reversal) in assay [4] (H69AR cells + 2 uM doxorubicin) was -4.67% (inactive). For the same molecule, the inhibition in assay [5] was -1.69% (inactive); in assay [6] it was 1.8% (inactive).
For `Cc1ccc2c(C)nc(NC3=NCN(C(C)C)CN3)nc2c1`, the viability was 106% (inactive) in assay [1]; 94.3% (inactive) in assay [2]; 84.3% (inactive) in assay [3]; 99.7% in assay [4] (setting [7]); 84.3% in assay [4] (setting [8]). Moreover, the differential viability (reversal) in assay [4] (H69AR cells + 2 uM doxorubicin) was -15.4% (inactive). Further, the inhibition was -5.89% (inactive) in assay [5] and 0.48% (inactive) in assay [6].
Regarding `COCCCN1C(=O)C(O)=C(C(C)=O)C1c1ccccn1` (centres undefined), the viability was 106% (inactive) in assay [1]; 102% (inactive) in assay [2]; 86.6% (inactive) in assay [3]; 85.9% in assay [4] (setting [7]); 86.6% in assay [4] (setting [8]). The differential viability (reversal) in assay [4] (H69AR cells + 2 uM doxorubicin) was 0.675% (inactive). Also, the inhibition in assay [5] is -3.73% (inactive); in assay [6] it was -1.45% (inactive).
In the case of `COc1ccc2c(c1)c(CC(=O)O)c(C)n2C(=O)c1ccc(Cl)cc1`, the viability is 99% (inactive) in assay [1]; 69.3% (inactive) in assay [2]; 95.6% (inactive) in assay [3]; 92.3% in assay [4] (setting [7]); 95.6% in assay [4] (setting [8]). Moreover, in assay [4] (H69AR cells + 2 uM doxorubicin), the differential viability (reversal) was 3.25% (inactive). Besides, the inhibition is -4.16% (inactive) in assay [5] and 0.5% (inactive) in assay [6].
For the molecule `CCn1c(SCC(=O)Nc2cc(NC(C)=O)ccc2OC)nnc1-c1ccccn1`, the viability is 93% (inactive) in assay [1]; 89.6% (inactive) in assay [2]; 94.1% (inactive) in assay [3]; 85.8% in assay [4] (setting [7]); 94.1% in assay [4] (setting [8]). The differential viability (reversal) in assay [4] (H69AR cells + 2 uM doxorubicin) was 8.36% (inactive). Moreover, the inhibition in assay [5] was -1.51% (inactive); in assay [6], 2.1% (inactive).
Consider `CC1=NN(c2ccccc2)C(=O)C1`, for which the viability in assay [1] is 96% (inactive); in assay [2], 74.6% (inactive); in assay [3], 94.5% (inactive); in assay [4] (setting [7]), 105%; in assay [4] (setting [8]), 94.5%. For the same molecule, the differential viability (reversal) in assay [4] (H69AR cells + 2 uM doxorubicin) was -10.1% (inactive). For the same molecule, the inhibition in assay [5] was 1.95% (inactive); in assay [6], 0.67% (inactive).
With `CCc1c(C)c2ccc(OCC(=O)OC)cc2oc1=O`, the viability in assay [1] was 109% (inactive); in assay [2], 92.8% (inactive); in assay [3] it was 94.4% (inactive); in assay [4] (setting [7]), 96.9%; in assay [4] (setting [8]) it was 94.4%. In addition, the differential viability (reversal) in assay [4] (H69AR cells + 2 uM doxorubicin) is -2.49% (inactive). Besides, the inhibition in assay [5] is -1.49% (inactive); in assay [6], 21.4% (inactive).
As for `O=C(O)COc1cccc(NC(=O)C2CCCO2)c1` (centres undefined), the viability in assay [1] is 81% (inactive); in assay [2], 102% (inactive); in assay [3], 93.3% (inactive); in assay [4] (setting [7]), 104%; in assay [4] (setting [8]), 93.3%. For the same molecule, the differential viability (reversal) in assay [4] (H69AR cells + 2 uM doxorubicin) is -10.7% (inactive). Moreover, the inhibition was 0.14% (inactive) in assay [5] and 10.9% (inactive) in assay [6].
For the molecule `COc1cc(NC(=O)Nc2cccc(C(C)=O)c2)cc(OC)c1OC`, the viability in assay [1] is 109% (inactive); in assay [2], 102% (inactive); in assay [3] it was 92.4% (inactive); in assay [4] (setting [7]) it was 87.6%; in assay [4] (setting [8]), 92.4%. Further, the differential viability (reversal) in assay [4] (H69AR cells + 2 uM doxorubicin) was 4.83% (inactive). In addition, the inhibition in assay [5] is -8.36% (inactive); in assay [6], -0.18% (inactive).
`CCOC(=O)CSc1nnc2n1C(C)(C)Cc1ccccc1-2`: the viability in assay [1] is 110% (inactive); in assay [2], 111% (inactive); in assay [3], 101% (inactive); in assay [4] (setting [7]) it was 106%; in assay [4] (setting [8]), 101%. Further, the differential viability (reversal) in assay [4] (H69AR cells + 2 uM doxorubicin) was -5.61% (inactive). In addition, the inhibition was 4.32% (inactive) in assay [5] and -0.91% (inactive) in assay [6].
With `CC1(C)CC(=O)C2=C(C1)Nc1ccccc1N=C2`, the viability was 66% (inactive) in assay [1]; 82.3% (inactive) in assay [2]; 70.3% (inactive) in assay [3]; 90% in assay [4] (setting [7]); 70.3% in assay [4] (setting [8]). Further, the differential viability (reversal) in assay [4] (H69AR cells + 2 uM doxorubicin) is -19.7% (inactive). Moreover, the inhibition in assay [5] was -0.41% (inactive); in assay [6] it was 2.73% (inactive).
`CNC[C@H](O)c1cccc(O)c1`: the viability in assay [1] was 131% (inactive); in assay [2], 93.7% (inactive); in assay [3], 92.5% (inactive); in assay [4] (setting [7]) it was 84.8%; in assay [4] (setting [8]) it was 92.5%. In assay [4] (H69AR cells + 2 uM doxorubicin), the differential viability (reversal) is 7.67% (inactive). The values for the inhibition in assay [5] and in assay [6] were -1.56% (inactive) and 2.5% (inactive), respectively.
Take `COCCNC(=O)CN1CCC(NC(=O)Nc2ccc(C(F)(F)F)cc2)CC1`: the viability in assay [1] was 92% (inactive); in assay [2] it was 96.5% (inactive); in assay [3], 102% (inactive); in assay [4] (setting [7]) it was 93.5%; in assay [4] (setting [8]), 102%. Besides, in assay [4] (H69AR cells + 2 uM doxorubicin), the differential viability (reversal) was 8.66% (inactive). Besides, the inhibition in assay [5] is -5.54% (inactive); in assay [6], 0.55% (inactive).
`COc1ccc(C(O)C(CN2CCOCC2)c2ccccc2)cc1F` (centres undefined): the viability in assay [1] was 107% (inactive); in assay [2], 109% (inactive); in assay [3], 103% (inactive); in assay [4] (setting [7]), 97.8%; in assay [4] (setting [8]), 103%. Besides, the differential viability (reversal) in assay [4] (H69AR cells + 2 uM doxorubicin) was 4.89% (inactive). In addition, the inhibition in assay [5] is -0.26% (inactive); in assay [6], 1.64% (inactive).
